Assays:
[1] = Inhibition of human TTBK1 (1 to 479 residues) using Casein as substrate measured after 40 mins in presence of [gamma33P]ATP by scintillation counting method
How it was run: (§1)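 Eurofins radiometric kinase assay run at ATP equal to Km for each kinase. 9-point dose–response in duplicate gives the IC50.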

[2] = target: MAP/microtubule affinity-regulating kinase 3 (Homo sapiens, UniProt P27448); test: Displacement of tracer K9 from NLuc fused MARK3 (unknown origin) expressed in HEK293 cells by NanoBRET assay; assay type: cell-based
[3] = Kinetic solubility of compound in PBS at pH 7.4 incubated for 24 hrs by chemiluminscent nitrogen detection method; assay type: physicochemical; conditions: buffer, pH 7.4, 24 h
How it was run: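 Filtrates were quantified by total chemiluminescent nitrogen determination against a calibration curve, with correction for background nitrogen from DMSO and medium.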

[4] = target: MAP kinase-interacting serine/threonine-protein kinase 2 (Homo sapiens, UniProt Q9HBH9); test: Inhibition of full length recombinant human MKNK2 using myelin basic protein as substrate incubated for 40 mins in presence of [gamma-33P-ATP] by radiometric scintillation assay; how it was run: as §1
[5] = target: T1, Serine/threonine-protein kinase TBK1 (Homo sapiens, UniProt Q9UHD2); test: Displacement of tracer K5 from NLuc fused TBK1 (unknown origin) expressed in HEK293 cells by NanoBRET assay; assay type: cell-based
T1 sequence (Q9UHD2 whole entry): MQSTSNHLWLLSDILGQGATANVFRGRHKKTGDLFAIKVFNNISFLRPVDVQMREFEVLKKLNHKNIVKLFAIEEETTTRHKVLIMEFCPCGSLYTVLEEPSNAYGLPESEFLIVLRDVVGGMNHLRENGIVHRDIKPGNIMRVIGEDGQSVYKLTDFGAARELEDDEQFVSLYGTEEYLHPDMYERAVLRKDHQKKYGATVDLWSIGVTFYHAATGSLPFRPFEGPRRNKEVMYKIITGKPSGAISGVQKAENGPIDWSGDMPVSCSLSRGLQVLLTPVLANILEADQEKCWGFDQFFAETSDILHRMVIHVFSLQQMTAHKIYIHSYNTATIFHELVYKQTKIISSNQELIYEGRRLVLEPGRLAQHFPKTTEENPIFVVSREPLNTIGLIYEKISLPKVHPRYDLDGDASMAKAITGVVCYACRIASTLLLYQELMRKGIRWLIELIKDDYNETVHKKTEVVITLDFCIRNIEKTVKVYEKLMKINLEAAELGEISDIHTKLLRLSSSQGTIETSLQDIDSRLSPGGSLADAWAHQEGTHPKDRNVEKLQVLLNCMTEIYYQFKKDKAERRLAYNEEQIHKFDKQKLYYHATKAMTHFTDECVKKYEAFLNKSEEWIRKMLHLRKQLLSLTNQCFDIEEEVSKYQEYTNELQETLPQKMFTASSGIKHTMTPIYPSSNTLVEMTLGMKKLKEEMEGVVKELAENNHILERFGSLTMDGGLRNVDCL
How it was run: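 HEK293 cells grown in DMEM with 10% FBS at 37 °C, 5% CO2. NanoBRET assay run in dose–response per manufacturer's protocol with tracer K-5 at 0.5 μM. SEM calculated for assays run more than once.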

[6] = target: T2, Inhibitor of nuclear factor kappa-B kinase subunit epsilon (Homo sapiens, UniProt Q14164); test: Inhibition of full length recombinant human IKKepsilon using casein as substrate incubated for 40 mins in presence of [gamma-33P-ATP] by radiometric scintillation assay; how it was run: as §1
T2 sequence (Q14164 whole entry): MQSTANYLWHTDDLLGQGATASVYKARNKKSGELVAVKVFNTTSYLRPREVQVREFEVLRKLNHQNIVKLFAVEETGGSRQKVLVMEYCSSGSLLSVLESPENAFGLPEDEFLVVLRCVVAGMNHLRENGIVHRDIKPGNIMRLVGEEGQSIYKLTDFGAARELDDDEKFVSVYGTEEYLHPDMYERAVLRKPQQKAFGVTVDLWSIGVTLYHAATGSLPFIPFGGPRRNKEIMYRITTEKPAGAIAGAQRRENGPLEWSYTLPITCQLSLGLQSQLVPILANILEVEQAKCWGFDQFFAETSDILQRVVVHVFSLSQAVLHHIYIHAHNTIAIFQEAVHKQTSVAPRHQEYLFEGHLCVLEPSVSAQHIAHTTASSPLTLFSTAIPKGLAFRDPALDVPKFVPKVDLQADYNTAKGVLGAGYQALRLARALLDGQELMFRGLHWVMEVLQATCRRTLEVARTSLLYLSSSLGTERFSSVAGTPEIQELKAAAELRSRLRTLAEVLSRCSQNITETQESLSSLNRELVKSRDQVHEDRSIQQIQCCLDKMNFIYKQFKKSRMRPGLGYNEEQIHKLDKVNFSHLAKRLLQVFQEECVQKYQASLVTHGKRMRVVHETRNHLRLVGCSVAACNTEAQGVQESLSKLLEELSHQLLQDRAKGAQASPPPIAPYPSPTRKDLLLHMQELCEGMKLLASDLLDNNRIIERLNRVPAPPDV

[7] = target: Death-associated protein kinase 3 (Homo sapiens, UniProt O43293); test: Inhibition of recombinant human ZIPK (1 to 290 residues) using KKLNRTLSFAEPG as substrate measured after 40 mins in presence of [gamma33P]ATP by radiometric scintillation counting method
How it was run: (§2)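 Eurofins radiometric enzymatic assay with ATP at Km for each kinase. IC50 was derived from a 9-point dose–response curve run in duplicate.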

[8] = target: T3, MAP/microtubule affinity-regulating kinase 4 (Homo sapiens, UniProt Q96L34); test: Displacement of tracer K5 from NLuc fused MARK4 (unknown origin) expressed in HEK293 cells by NanoBRET assay; assay type: cell-based
T3 sequence (Q96L34 whole entry): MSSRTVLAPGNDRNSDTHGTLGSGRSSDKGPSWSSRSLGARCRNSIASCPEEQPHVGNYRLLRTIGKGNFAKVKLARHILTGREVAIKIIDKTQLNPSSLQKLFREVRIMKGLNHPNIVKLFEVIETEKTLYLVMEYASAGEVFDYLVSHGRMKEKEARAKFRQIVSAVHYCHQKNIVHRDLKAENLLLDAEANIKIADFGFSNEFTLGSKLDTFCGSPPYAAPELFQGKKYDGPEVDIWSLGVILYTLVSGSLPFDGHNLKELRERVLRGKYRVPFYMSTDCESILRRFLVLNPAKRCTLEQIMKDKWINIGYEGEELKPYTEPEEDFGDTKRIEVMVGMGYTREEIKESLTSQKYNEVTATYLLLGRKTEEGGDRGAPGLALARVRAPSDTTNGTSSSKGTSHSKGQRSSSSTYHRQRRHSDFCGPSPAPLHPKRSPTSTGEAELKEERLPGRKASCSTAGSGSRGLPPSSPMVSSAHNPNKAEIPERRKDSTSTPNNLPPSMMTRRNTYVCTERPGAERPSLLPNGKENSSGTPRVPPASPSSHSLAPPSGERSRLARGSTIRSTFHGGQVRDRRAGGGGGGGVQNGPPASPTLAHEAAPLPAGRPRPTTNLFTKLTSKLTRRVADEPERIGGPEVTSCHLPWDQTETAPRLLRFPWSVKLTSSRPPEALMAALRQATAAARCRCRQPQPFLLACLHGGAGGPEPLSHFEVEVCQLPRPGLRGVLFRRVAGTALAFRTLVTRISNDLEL

[9] = target: T4, Serine/threonine-protein kinase 17A (Homo sapiens, UniProt Q9UEE5); test: Displacement of tracer K9 from NLuc fused DRAK1 (unknown origin) expressed in HEK293 cells by NanoBRET assay; assay type: cell-based
T4 sequence (Q9UEE5 whole entry): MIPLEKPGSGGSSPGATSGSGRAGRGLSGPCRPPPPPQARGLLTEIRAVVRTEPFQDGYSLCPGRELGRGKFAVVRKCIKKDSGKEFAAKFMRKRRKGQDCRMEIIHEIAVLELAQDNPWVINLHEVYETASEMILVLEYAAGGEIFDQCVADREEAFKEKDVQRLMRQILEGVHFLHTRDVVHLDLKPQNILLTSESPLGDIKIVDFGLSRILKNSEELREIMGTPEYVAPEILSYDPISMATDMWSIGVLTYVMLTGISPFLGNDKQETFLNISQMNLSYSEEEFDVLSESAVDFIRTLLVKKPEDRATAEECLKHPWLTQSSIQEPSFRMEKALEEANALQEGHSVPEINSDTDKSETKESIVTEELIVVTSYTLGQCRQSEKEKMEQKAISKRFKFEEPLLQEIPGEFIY

[10] = Effective permeability in PBS at 7.4 incubated for 5 hrs by PAMPA analysis; assay type: ADME; conditions: pH 7.4, 5 h
How it was run: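 PAMPA: DMSO stocks were diluted in PBS pH 7.4 and placed in the donor compartment, with PBS pH 7.4 in the acceptor, for 5 h. Both compartments were quantified by CLND against a calibration curve, with background nitrogen correction. Effective permeability was calculated from donor and acceptor concentrations using measured rather than assumed solubility.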

[11] = target: T5, Macrophage colony-stimulating factor 1 receptor (Homo sapiens, UniProt P07333); test: Inhibition of NanoLuc-fused CSF1R (unknown origin) expressed in HEK293 cells incubated for 2 hrs by NanoBRET assay; assay type: cell-based
[12] = target: Tyrosine-protein kinase JAK2 (Homo sapiens) (UniProt O60674); test: Inhibition of recombinant human JAK2 (808 to end residues) using KTFCGTPEYLAPEVRREPRILSEEEQEMFRDFDYIADWC as substrate at 1 uM incubated for 40 mins in presence of [gamma-33P-ATP] by radiometric scintillation assay relative to control
How it was run: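 Eurofins radiometric kinase assay with ATP at Km for each kinase. Compound was tested at a single 1 μM concentration in duplicate, and the result is reported as percent of control.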

[13] = target: T5, Macrophage colony-stimulating factor 1 receptor; test: Inhibition of recombinant human FMS (538 to end residues) using KKKSPGEYVNIEFG as substrate measured after 40 mins in presence of [gamma33P]ATP by radiometric scintillation counting method; how it was run: as §1
[14] = target: T6, Non-receptor tyrosine-protein kinase TYK2 (Homo sapiens, UniProt P29597); test: Inhibition of NanoLuc-fused TYK2 (unknown origin) expressed in HEK293 cells incubated for 2 hrs by NanoBRET assay; assay type: cell-based
How it was run: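 Cellular NanoBRET target-engagement assays were run by Carna Biosciences to the manufacturer's protocol. Dose–response was in singlicate, with compounds tested at concentrations up to 10 μM.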

[15] = target: T6, Non-receptor tyrosine-protein kinase TYK2; test: Inhibition of human TYK2 (875 to end residues) using GGMEDIYFEFMGGKKK as substrate measured after 40 mins in presence of [gamma33P]ATP by radiometric scintillation counting method; how it was run: as §2
[16] = target: Receptor tyrosine-protein kinase erbB-2 (Homo sapiens, UniProt P04626); test: Inhibition of recombinant human ERBB2 (676 to 1255 residues) using poly(Glu:Tyr) as substrate incubated for 40 mins in presence of [gamma-33P-ATP] by radiometric scintillation assay; how it was run: as §2

T5 sequence (P07333 whole entry, the tested form may be a part): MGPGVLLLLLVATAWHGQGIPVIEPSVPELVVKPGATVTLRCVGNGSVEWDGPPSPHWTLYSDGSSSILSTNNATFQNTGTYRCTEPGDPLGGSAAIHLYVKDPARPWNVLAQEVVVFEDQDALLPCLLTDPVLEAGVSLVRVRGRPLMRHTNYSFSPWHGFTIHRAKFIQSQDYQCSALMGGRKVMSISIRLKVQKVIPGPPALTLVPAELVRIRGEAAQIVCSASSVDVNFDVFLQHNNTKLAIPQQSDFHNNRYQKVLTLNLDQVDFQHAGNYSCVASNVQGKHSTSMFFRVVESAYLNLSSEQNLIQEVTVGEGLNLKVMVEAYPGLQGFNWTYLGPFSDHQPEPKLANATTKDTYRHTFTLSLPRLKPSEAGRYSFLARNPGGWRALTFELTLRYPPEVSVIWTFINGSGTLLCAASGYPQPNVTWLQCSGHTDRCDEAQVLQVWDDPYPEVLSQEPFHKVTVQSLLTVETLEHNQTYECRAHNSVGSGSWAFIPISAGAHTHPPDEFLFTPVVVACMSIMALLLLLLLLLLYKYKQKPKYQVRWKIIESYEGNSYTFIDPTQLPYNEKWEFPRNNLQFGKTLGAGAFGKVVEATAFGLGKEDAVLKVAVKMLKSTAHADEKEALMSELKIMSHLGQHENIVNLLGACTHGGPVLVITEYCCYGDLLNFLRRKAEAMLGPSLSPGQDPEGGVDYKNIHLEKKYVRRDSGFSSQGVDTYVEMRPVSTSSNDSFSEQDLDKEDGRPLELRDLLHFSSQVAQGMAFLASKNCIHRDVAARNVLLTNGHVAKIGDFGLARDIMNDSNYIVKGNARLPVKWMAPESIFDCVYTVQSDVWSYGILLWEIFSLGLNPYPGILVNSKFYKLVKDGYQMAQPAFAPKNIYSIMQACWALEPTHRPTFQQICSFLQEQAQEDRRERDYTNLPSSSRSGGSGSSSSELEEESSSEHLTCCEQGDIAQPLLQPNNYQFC
T6 sequence (P29597 whole entry, the tested form may be a part): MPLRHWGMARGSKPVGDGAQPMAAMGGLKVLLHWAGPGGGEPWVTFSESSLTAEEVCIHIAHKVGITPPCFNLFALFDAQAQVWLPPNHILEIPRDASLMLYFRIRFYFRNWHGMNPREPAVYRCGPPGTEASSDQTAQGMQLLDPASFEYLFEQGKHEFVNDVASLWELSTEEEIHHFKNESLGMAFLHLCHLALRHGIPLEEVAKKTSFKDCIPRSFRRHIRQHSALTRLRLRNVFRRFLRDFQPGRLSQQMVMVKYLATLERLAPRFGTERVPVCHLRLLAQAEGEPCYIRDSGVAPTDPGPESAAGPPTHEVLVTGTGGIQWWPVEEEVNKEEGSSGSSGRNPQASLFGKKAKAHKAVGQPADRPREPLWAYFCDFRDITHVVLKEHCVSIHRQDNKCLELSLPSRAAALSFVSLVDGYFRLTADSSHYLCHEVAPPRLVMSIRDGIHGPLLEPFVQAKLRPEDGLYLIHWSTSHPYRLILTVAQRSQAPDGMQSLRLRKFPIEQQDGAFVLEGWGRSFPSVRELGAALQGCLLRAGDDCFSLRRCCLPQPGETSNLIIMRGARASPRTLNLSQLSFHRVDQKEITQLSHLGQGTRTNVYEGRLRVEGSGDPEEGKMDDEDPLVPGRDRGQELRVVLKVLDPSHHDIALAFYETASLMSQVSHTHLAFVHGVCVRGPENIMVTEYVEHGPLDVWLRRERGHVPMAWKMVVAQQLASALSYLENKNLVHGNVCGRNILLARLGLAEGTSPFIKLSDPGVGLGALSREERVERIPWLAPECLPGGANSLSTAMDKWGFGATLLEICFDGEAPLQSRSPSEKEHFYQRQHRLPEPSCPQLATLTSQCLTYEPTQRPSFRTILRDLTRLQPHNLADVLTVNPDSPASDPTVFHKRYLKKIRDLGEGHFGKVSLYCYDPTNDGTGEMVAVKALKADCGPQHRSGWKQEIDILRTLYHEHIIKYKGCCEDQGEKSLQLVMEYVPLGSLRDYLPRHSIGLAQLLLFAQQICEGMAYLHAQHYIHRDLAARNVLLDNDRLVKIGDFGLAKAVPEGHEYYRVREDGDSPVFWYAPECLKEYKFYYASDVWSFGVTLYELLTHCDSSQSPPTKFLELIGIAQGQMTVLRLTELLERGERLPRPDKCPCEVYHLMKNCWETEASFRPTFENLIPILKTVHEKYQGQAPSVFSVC
MAP/microtubule affinity-regulating kinase 3, sequence (P27448 whole entry, the tested form may be a part): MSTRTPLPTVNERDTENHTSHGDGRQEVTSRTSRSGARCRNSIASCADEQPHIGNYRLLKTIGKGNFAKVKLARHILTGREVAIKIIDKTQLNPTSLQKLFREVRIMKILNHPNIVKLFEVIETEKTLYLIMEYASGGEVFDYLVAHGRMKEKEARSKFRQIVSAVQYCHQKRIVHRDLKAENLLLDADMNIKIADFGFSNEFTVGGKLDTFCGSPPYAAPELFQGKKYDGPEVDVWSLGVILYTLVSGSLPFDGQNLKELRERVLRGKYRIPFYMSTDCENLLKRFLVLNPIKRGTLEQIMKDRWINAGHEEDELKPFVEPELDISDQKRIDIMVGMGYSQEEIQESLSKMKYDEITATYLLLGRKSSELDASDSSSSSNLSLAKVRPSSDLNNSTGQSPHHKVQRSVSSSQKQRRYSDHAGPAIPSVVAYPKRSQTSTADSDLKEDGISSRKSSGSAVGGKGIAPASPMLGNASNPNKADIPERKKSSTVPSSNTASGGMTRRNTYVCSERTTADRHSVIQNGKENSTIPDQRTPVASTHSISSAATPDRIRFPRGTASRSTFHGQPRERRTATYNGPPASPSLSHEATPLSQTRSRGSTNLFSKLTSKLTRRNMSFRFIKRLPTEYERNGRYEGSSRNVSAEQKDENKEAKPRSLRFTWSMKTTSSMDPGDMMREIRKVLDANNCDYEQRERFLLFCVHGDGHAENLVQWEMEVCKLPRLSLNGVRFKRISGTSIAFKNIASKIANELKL
MAP kinase-interacting serine/threonine-protein kinase 2, sequence (Q9HBH9 whole entry, the tested form may be a part): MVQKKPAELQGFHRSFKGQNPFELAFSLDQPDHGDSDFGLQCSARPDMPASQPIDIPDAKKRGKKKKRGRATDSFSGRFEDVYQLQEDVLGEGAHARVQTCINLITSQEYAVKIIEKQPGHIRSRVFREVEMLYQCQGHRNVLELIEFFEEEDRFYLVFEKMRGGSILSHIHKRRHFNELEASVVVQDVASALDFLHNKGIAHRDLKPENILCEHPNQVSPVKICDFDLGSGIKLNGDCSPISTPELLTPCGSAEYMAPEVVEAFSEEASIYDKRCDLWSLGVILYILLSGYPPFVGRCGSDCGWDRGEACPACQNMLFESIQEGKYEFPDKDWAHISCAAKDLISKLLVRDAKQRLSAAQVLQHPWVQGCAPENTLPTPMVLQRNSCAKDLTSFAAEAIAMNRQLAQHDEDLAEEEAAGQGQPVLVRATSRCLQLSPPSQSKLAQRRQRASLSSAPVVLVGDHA
Death-associated protein kinase 3, sequence (O43293 whole entry, the tested form may be a part): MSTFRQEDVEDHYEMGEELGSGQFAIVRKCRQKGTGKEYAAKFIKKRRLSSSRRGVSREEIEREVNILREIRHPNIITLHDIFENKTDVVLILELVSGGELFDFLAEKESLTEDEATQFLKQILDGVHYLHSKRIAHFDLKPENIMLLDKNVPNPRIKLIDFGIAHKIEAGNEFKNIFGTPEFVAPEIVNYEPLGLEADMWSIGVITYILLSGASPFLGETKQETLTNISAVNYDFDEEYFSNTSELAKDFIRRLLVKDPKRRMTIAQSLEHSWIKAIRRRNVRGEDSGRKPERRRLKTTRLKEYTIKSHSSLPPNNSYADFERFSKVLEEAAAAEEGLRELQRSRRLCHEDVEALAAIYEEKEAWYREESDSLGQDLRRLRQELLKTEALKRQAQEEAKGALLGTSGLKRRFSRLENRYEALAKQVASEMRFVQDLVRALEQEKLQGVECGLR
Tyrosine-protein kinase JAK2 (Homo sapiens), sequence (O60674 whole entry): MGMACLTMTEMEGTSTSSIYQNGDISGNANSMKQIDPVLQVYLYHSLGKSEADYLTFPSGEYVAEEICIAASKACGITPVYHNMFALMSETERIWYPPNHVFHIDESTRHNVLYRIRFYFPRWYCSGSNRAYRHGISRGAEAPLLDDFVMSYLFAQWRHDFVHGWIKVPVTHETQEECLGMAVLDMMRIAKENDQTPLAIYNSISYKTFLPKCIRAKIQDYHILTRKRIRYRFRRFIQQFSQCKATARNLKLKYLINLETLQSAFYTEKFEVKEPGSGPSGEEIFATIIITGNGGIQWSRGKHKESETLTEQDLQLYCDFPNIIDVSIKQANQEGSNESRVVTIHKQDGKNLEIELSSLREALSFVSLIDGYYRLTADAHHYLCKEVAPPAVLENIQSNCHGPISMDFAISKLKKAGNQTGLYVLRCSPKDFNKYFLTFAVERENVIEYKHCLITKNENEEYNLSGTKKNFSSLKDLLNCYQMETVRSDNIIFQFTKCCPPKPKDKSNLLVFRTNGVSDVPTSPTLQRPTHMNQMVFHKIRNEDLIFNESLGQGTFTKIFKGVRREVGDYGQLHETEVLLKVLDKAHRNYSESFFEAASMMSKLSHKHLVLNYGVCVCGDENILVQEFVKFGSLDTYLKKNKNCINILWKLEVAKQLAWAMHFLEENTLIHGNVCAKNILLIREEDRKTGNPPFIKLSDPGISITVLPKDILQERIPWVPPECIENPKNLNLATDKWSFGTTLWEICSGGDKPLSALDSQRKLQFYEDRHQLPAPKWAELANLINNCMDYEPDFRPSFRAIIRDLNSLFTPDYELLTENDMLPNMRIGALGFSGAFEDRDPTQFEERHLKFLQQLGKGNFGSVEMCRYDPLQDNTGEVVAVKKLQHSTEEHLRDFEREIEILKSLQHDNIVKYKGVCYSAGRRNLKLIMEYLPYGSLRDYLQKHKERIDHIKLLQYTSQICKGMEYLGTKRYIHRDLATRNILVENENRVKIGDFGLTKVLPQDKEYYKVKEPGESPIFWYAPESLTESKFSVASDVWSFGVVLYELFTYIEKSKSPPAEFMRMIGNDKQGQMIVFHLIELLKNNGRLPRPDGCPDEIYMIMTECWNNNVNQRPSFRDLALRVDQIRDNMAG

Cc1nn(CC(F)(F)F)cc1Nc1ncc(Br)c(NCc2ccc(S(N)(=O)=O)cc2)n1
IC50 [1]: 0.037 µM | IC50 [2]: > 10 µM | Kinetic_solubility [3]: 176.9 µM | IC50 [4]: 1.37 µM | IC50 [5]: 0.339 µM | IC50 [6]: 0.552 µM | IC50 [7]: > 10 µM | IC50 [8]: > 10 µM | IC50 [9]: > 10 µM | Peff ([10]; BLD = below limit of detection): Bld | IC50 [11]: > 10 µM

NS(=O)(=O)c1ccc(CNc2ccnc(Nc3cccc(CN4CCOCC4)c3)n2)cc1
IC50 [1]: 2.74 µM | IC50 [2]: > 10 µM | % control [12]: 54% | Kinetic solubility [3]: 176 µM | IC50 [5]: > 10 µM | IC50 [13]: 0.091 µM | IC50 [8]: > 10 µM | IC50 [14]: > 10 µM | IC50 [9]: > 10 µM | IC50 [15]: 0.276 µM | IC50 [16]: > 10 µM | Peff [10]: 4.56 10^-7 cm/s | IC50 [11]: 5.06 µM
